Screening data (PubChem BioAssay)
Compounds with a hit are over-represented: about 3% of the library has one in this group of screens.
Apaf-1 inh – blocks human Apaf-1 apoptosome activity. inhibition, % at 20 µM. reconstituted apoptosome caspase-3 activity, DEVD-Rh110 fluorescence. O14727. hit rate 0.71% among 330,000; active = inhibition of at least 40% at 20 µM;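 note: plate controls were DMSO wells for no effect and DEVD-CHO caspase inhibitor wells for full effect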
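detection = Rh110 fluorescence intensity | test system = biochemical Apaf-1 apoptosome reconstitution | also added = cytochrome c and DEVD-Rh110 substrate | schedule = 30 min plus 50 min, RT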
SENP8 block-1 – blocks human SENP8 cleavage of Nedd8 substrate; Q96LD8; recombinant SENP8, Nedd8 substrate fluorescence; hit rate 0.64% among 360,000; inhibition, % at 20 µM; in the data active = inhibition mostly above about 40%, no sharp cut-off; inactive = mostly below about 27%
SENP6 block – SENP6 protease inhibition; inhibition, % at 10 µM; Recombinant SENP6 catalytic domain, aminoluciferin luminescence; hit rate 1.8% among 330,000; Q9GZR1;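 active = inhibition above about 50% at the single tested dose, limit read from the data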;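 note: plate controls were DMSO wells with enzyme for no effect and DMSO wells lacking enzyme for full effect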
Target sequence (Q9GZR1 628-1112 limits assumed): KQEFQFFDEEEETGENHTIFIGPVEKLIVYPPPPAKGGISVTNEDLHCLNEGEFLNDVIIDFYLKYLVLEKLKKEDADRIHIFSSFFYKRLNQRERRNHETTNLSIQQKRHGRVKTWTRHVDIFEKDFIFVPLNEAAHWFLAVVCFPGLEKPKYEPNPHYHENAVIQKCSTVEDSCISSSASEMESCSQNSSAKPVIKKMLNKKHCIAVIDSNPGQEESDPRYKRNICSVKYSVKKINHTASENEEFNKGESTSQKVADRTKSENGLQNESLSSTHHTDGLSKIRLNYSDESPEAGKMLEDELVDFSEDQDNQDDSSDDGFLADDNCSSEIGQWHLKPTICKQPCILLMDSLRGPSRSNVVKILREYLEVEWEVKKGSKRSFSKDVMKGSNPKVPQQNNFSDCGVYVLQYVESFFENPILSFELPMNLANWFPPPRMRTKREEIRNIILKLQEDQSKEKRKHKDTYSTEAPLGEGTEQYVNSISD
SENP7 inh – inhibitors of human SENP7 protease; Q9BQF6; hit rate 1.5% among 330,000; AID 434973; inhibition, % at 5 µM; recombinant SENP7, Z-RLRGG-aminoluciferin luminescence, 40 min;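 active = inhibition above about 50% at the single test dose, limit read from the data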;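 note: plate controls were DMSO with enzyme for no effect and no enzyme buffer wells for full effect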
SENP8 block-2 – blocks the human protease SENP8 | inhibition, % at 10 µM | purified SENP8, Z-RLRGG-aminoluciferin cleavage, luminescence | AID 2540 | Q96LD8 | hit rate 1.2% among 330,000; in the data active = inhibition above about 50%
UBC13 inh – inhibitors of human UBC13 polyubiquitin chain formation; inhibition, % at 20 µM; P61088; TR-FRET; hit rate 0.47% among 330,000; AID 485273; in the data active = inhibition above about 45%, passing the limit was not always enough
SENP8 inh conf – confirmation of human SENP8 protease inhibitors | purified SENP8, Nedd8-AMC/pro-Nedd8 cleavage fluorescence, 30 min | hit rate 15% among 1,400 | shares compounds with SENP8 block-1 | AID 624319 | inhibition, % at 25 µM; in the data active = inhibition mostly above about 39%, no sharp cut-off; inactive = mostly below about 34%
* hit, by the source's call; i = inactive; nt = not tested or not shown.

SMILES | Apaf-1 inh | SENP8 block-1 | SENP6 block | SENP7 inh | SENP8 block-2 | UBC13 inh | SENP8 inh conf
O=C(N/N=C/c1cccs1)c1cncc(Br)c1 | 4.0 | 8.7 | -5.9 | -4.5 | -10.4 | -31.1 | nt
CN(C)c1ccc(CC(=O)N2CCCCC2c2cc(C(=O)Nc3ccccc3)no2)cc1 (centres undefined) | nt | 13.2 | nt | nt | nt | nt | nt
CCS(=O)(=O)N1Cc2cc(C(=O)NCCOC)nc(-c3cccc(-c4ccncc4)c3)c2[C@H]1CCO | nt | 5.9 | nt | nt | nt | nt | nt
Cc1nc(Nc2ccc3c(c2)OCCO3)c2oc3ccccc3c2n1 | 9.3 | -54.5 | 1.8 | 4.5 | 3.0 | 7.6 | nt
NNc1nnc2c3cc(F)ccc3n(CCc3ccccc3)c2n1 | 16.5 | 51.6* | 17.0 | -0.7 | 4.9 | -20.2 | 39.2
COc1cccc(/C=N/NC(=O)C(=O)N/N=C/c2cccc(OC)c2O)c1O | nt | 2.6 | nt | nt | nt | nt | nt
O=[N+]([O-])c1cc(Cl)c2cccnc2c1O | 30.0 | 29.9 | 0.9 | 5.7 | 0.2 | -65.9 | nt
C[C@H](NC(=O)c1cc2cc(Cl)ccc2n1C)C(=O)N1CCC[C@H]1C(=O)O | 1.2 | 12.6 | -16.2 | 10.2 | -11.5 | -11.1 | nt
O=[N+]([O-])c1ccccc1NC1CCN(Cc2ccccc2)CC1 | -3.8 | 44.2* | -15.8 | 10.6 | 1.2 | -44.8 | 19.7
CC(Nc1cc(N2CCOCC2)ccc1[N+](=O)[O-])c1ccccc1 (centres undefined) | 14.3 | 20.0 | -5.9 | 1.5 | -3.6 | -8.8 | nt
O=C(O)C1CC(c2ccc(F)cc2)=NO1 (centres undefined) | i | 10.7 | -20.2 | 5.7 | -6.1 | -18.2 | nt
Cc1ccc(C)c(NC(=S)/C(=C(\[O-])c2ccc(Cl)s2)[n+]2ccccc2)c1 | 12.9 | 69.2* | 38.1 | -0.5 | -2.3 | -10.2 | 41.0
CN(C)c1cc[n+](/C(C(=S)Nc2ccc(SC(F)F)cc2)=C(/[O-])c2ccccc2)cc1 | -12.7 | 43.5* | -11.3 | 11.3 | 1.1 | -0.9 | 23.4
O=C(c1ccc(N2CCCC2)c([N+](=O)[O-])c1)N1CCc2ccccc2C1 | 21.6 | 49.8* | 4.1 | -2.5 | -3.7 | -16.0 | 13.4
COc1cc(CNn2nnnc2N)ccc1OCc1c(Cl)cccc1Cl | 5.1 | 43.7* | 1.1 | 2.8 | 6.3 | 7.0 | 20.2
Cn1cc(C=CC(=O)O)c2nccnc21 | nt | 13.1 | nt | nt | nt | nt | nt
CCOC(=O)C1(C)CCCN1C(=O)c1ccc(F)c(Cl)c1 (centres undefined) | nt | 8.6 | nt | nt | nt | nt | nt
CC(NC(=O)[C@H](NC(=O)[C@@H]1Cc2ccccc2CN1)c1ccccc1)c1ccccc1 (some centres undefined) | -6.1 | 41.1* | -5.3 | 1.9 | 4.2 | 5.6 | 8.6
CCN(CC)C(c1ccc(F)cc1)c1nnnn1CC1CCCO1 (centres undefined) | -6.9 | 45.3* | -0.8 | -0.2 | 6.9 | 5.8 | -12.9
CN(C)c1ccc2nc3ccc(=O)cc-3sc2c1 | nt | -4.4 | nt | nt | nt | nt | nt
CC(=O)n1cc(CO)c2ccccc21 | -11.7 | 44.9* | -8.9 | -2.7 | -0.2 | 13.7 | 8.5
CCC(C)[C@H](NC(=O)Nc1cccc(Cl)c1)C(=O)O (some centres undefined) | -8.2 | 47.5* | -25.1 | -0.5 | -6.4 | -0.2 | 16.0
O=[N+]([O-])c1ccc(Cl)cc1NCc1cccnc1 | 3.9 | 50.9* | -5.0 | -2.2 | 0.1 | -20.7 | 13.5
COc1ccc(-c2sc3ccccc3c2-c2ccc(OC)cc2F)cc1 | nt | -147.9 | nt | nt | nt | nt | nt
Cc1cc(NS(=O)(=O)c2ccc3c(c2)OCCO3)no1 | -17.9 | 41.8* | -9.7 | 1.1 | -2.8 | -1.9 | 23.2
CCCNC(=O)C1(C)CCCN(Cc2ccc(C(F)(F)F)cc2)C1 (centres undefined) | nt | -0.7 | nt | nt | nt | nt | nt
S=C(Nc1ccc2c(c1)OCO2)Nc1ccc2c(c1)OCO2 | 8.2 | 52.8* | 36.8 | 7.5 | 4.9 | 4.6 | 21.2
CCCCn1c2ccc(F)cc2c2nnc(NN)nc21 | 16.9 | 70.9* | 10.7 | 3.5 | 0.4 | -24.5 | 15.0
CC1(C(=O)NCc2ccco2)Cc2c(-c3cccc(C(N)=O)c3)ccnc2O1 (centres undefined) | nt | 8.5 | nt | nt | nt | nt | nt
Cc1cccc(NC(=O)CCOc2ccccc2)c1 | 7.3 | 40.4* | -11.4 | 6.9 | -1.4 | -3.8 | 4.9
